Measurements from different studies.
Protocols differ between the studies behind these lines.
Target: Insulin receptor-related protein (INSRR, Homo sapiens, UniProt P14616)

Structure (SMILES) | effect on | method | concentration | remaining binding [%]
Cc1nc(C2CCN(C(=O)c3ccc(OC(F)(F)F)cc3N)CC2)c2ncc(N3CCN(C)CC3)cc2n1 | cell-free assay | competition with immobilised ligand | 1 µM | 100
CN(C)c1nccc(-c2cnc3ncccn23)n1 | binding |  | 1 µM | 82
COc1cnc(Nc2cccc(S(N)(=O)=O)c2)nc1N1CCN(c2ccccc2)C(=O)C1 | binding | competition with immobilised ligand | 1 µM | 100
O=C(Nc1c[nH]nc1C(=O)NC1CCNCC1)c1cc(F)cc(F)c1 | binding | competition with immobilised ligand | 1 µM | 92
O=C(Nc1cnc(Oc2ccc(F)cc2)nc1)N1CCc2ncccc2[C@@H]1c1ccc(F)cc1 | cell-free assay | competition with immobilised ligand | 1 µM | 84
c1cnn2ncc(-c3ccnc(N4CCC45COC5)n3)c2c1 | binding |  | 1 µM | 93
O=C(c1ccc(Nc2ncc(Cl)c(-c3ccc(Cl)s3)n2)cc1)N1CCC(N2CCCC2)CC1 | binding | competition with immobilised ligand | 1 µM | 23
CCC(=O)N[C@H]1CC[C@@H](C(=O)N(C)c2ccc(-c3nc4ccccc4o3)cc2)C1 | cell-free assay | competition with immobilised ligand | 1 µM | 100
O=C(NCCCN1CCOCC1)c1ccc(Nc2ncc(Cl)c(-c3ccc(Cl)s3)n2)cc1 | binding | competition with immobilised ligand | 1 µM | 59
C[C@@H]1CN(c2cc(-c3nn(C)c4ccc(OC5(C)CC5)cc34)ncn2)C[C@H](C)O1 | cell-free assay | competition with immobilised ligand | 1 µM | 91
FC(F)(F)Oc1cccc(-c2cnc3ccc(-c4ccncc4)nn23)c1 | cell-free assay | competition with immobilised ligand | 5 µM | 96
Nc1ncc2c(n1)-c1c([nH]c3ccc(C#CC4CC4)cc13)CCCC2 | binding | competition with immobilised ligand | 1 µM | 98
CN(CCCC(F)(F)F)c1nccc(-c2cnn3ncccc23)n1 | binding |  | 1 µM | 100
O=C(NCCCC1CCCCC1)c1ccc(CNC(=O)c2cnn(-c3ccccc3)c2C(F)(F)F)cc1 | cell-free assay | competition with immobilised ligand | 0.1 µM | 100
CN(C)c1ncc(F)c(-c2cnn3ncccc23)n1 | binding |  | 1 µM | 100
CNCc1ccccc1-c1csc([C@@H](C)Nc2nc(C)nc3cc(OC)c(OC)cc23)c1 | cell-free assay | competition with immobilised ligand | 1 µM | 95
N[C@@H]1CCN(c2nccc(-c3cnn4ncccc34)n2)C1 | binding |  | 1 µM | 100
COc1cnc(Nc2cccc(S(N)(=O)=O)c2)nc1N1CCN(c2ccccc2)CC1 | binding | competition with immobilised ligand | 1 µM | 100
COc1ccnn2ncc(-c3ccnc(N(C)C)n3)c12 | binding |  | 1 µM | 99
CNC(=O)Nc1ccc2c(c1)CC[C@@]21OC(=O)N(CC(=O)N(Cc2ccc(F)cc2)[C@@H](C)C(F)(F)F)C1=O | cell-free assay | competition with immobilised ligand | 1 µM | 96
C[C@H]1CCN(c2nccc(-c3cnn4ncccc34)n2)C1 | binding |  | 1 µM | 98
O=C(c1ccc(Nc2ncc(Cl)c(-c3cc4ccccc4s3)n2)cc1)N1CCC(N2CCCC2)CC1 | binding | competition with immobilised ligand | 1 µM | 25
